An excerpt weighted towards active compounds, which were near 5.9% of everything screened.
IDH1 mut inh: IDH1 R132H (human) inhibition; IDH1 R132H reductase, diaphorase/resazurin fluorescence, 60 min; inhibition, % at 10 µM; 70,000 compounds, 0.18% hits; AID 624101; in the data active means inhibition above about 34%; inconclusive means no clear call, values can overlap the other calls; inactive means below about 11%
Target sequence (O75874 whole entry R132H): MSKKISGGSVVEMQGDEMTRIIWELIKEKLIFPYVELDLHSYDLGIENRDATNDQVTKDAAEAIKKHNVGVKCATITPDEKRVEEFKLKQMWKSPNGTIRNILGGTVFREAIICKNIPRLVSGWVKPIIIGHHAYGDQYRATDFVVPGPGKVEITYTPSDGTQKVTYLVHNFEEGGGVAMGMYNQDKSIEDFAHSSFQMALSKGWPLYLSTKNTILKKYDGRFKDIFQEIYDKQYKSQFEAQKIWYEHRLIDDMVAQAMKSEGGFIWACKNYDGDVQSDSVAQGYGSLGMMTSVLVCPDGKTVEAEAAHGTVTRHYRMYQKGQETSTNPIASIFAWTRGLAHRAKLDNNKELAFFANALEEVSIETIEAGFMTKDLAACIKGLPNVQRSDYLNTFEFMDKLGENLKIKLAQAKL
Pf Dd2 inh: inhibitors of Plasmodium falciparum Dd2 growth | activity change, % at 10 µM | 94,000 compounds, 2.3% hits | AID 1159554 | P. falciparum Dd2 growth, SYBR Green, 72 h; active compounds read low; in the data active means activity change below about -80%; inconclusive means no clear call, values can overlap the other calls
T cruzi growth-1: inhibitors of T. cruzi proliferation; T. cruzi beta-gal in NIH3T3, GalScreen luminescence, 90 h; inhibition, % at 8.34 µM; 77,000 compounds, 5.9% hits; AID 624255;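 active means mean inhibition above about 93%, with at least 55% of replicates each passing it, limit read from the data, passing the limit was not always enough; inconclusive means only one of those two conditions holds; inactive means neither condition holds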
GASC1 inh: KDM4C (human) demethylase inhibition | Q9H3R0 | GST-KDM4C 2-372, H3K9me3 peptide, LANCE TR-FRET | inhibition, % at 12.5 µM | 96,000 compounds, 0.15% hits;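 active means mean replicate inhibition above about 25%, with at least 55% of replicates also reaching it, limit read from the data, passing the limit was not always enough; inconclusive means only one of those two conditions met; inactive means neither condition met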
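System: N-terminal GST-fused human GASC-1 (KDM4C) fragment, residues 2-372; amount: enzyme final amount 10 nM; incubation: reaction 30 min RT, detection step 1 h RT; medium: HEPES buffer, pH 7.5, plus ascorbate; technique: LANCE TR-FRET, Eu antibody, ULight-streptavidin, EDTA, ex 340 nm, em 618/671 nm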
T cruzi growth-2: inhibitors of T. cruzi proliferation | shares compounds with T cruzi growth-1 | T. cruzi beta-gal in NIH3T3, GalScreen luminescence, 90 h | inhibition, % at 8.35 µM | 5,600 compounds, 72% hits;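 active means mean replicate inhibition above about 95% and at least 55% of replicates individually reaching it, limit read from the data; inconclusive means only one of the two criteria is met; inactive means neither criterion is met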
T cruzi growth-3: inhibitors of T. cruzi proliferation | shares compounds with T cruzi growth-1 | inhibition, % at 2.09 µM | 5,600 compounds, 21% hits | T. cruzi beta-gal in NIH3T3, GalScreen luminescence, 90 h;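 active means mean inhibition above about 95%, with at least 55% of replicates also reaching it, limit read from the data; inconclusive means meets just one of the two conditions; inactive means meets neither condition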
3T3 cytotox: kills mouse NIH/3T3 fibroblasts. shares compounds with T cruzi growth-1. NIH/3T3 viability, CellTiter-Glo ATP luminescence, 90 h. cytotoxicity (signal decrease), % at 8.35 µM. 5,600 compounds, 14% hits. AID 651742;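 active means mean signal decrease across replicates above about 35% based on untreated-well scatter, with enough replicates individually passing, limit read from the data; inconclusive means no rule stated though some were filed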
NIH3T3 tox 2: kills mouse NIH/3T3 fibroblasts; shares compounds with T cruzi growth-1; NIH/3T3 viability, CellTiter-Glo ATP luminescence, 90 h; inhibition, % at 24.9 µM; 5,600 compounds, 56% hits; AID 651744;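 active means mean loss of cell viability signal at or above a set limit, and enough replicates individually reaching it; inconclusive means meets only the mean limit or only the replicate share; inactive means meets neither condition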
A number is an active result; - = inactive; ? = inconclusive; . = no result given; ! = not confirmed by another sample.

SMILES | IDH1 mut inh | Pf Dd2 inh | T cruzi growth-1 | GASC1 inh | T cruzi growth-2 | T cruzi growth-3 | 3T3 cytotox | NIH3T3 tox 2
C[C@@H]1CN([C@H](C)CO)C(=O)CCCn2cc(nn2)CO[C@H]1CN(C)C(=O)c1ccc(N2CCN(C)CC2)cc1 | - | - | - | - | . | . | . | .
Cc1noc(C)c1NC(=O)Nc1cccc2c1O[C@H](CN(C)Cc1ccc(C(=O)Nc3ccccc3N)cc1)[C@@H](C)CN([C@H](C)CO)C2=O | . | - | - | - | . | . | . | .
CNC[C@@H]1Oc2cc(C#Cc3ccccc3OC)ccc2S(=O)(=O)N([C@H](C)CO)C[C@H]1C | - | . | 102.5 | - | 102.0 | - | - | 102.6
C[C@H](CO)N1C[C@H](C)[C@@H](CN(C)Cc2ccc3c(c2)OCO3)Oc2cc(-c3cccc(C(=O)N(C)C)c3)ccc2S1(=O)=O | - | - | . | - | . | . | . | .
C[C@H]1CN([C@@H](C)CO)C(=O)Cc2cc(NS(=O)(=O)c3cn(C)cn3)ccc2O[C@H]1CN(C)C | - | - | - | - | . | . | . | .
CN(C)C(=O)C[C@@H]1CC[C@@H]2[C@H](COC[C@H](O)CN2C(=O)C2CCOCC2)O1 | . | - | - | - | . | . | . | .
CN(CCc1ccc(Cl)c(Cl)c1)CC(O)COc1ccc(NS(C)(=O)=O)cc1 (configuration not stated) | - | . | . | . | . | . | . | .
C[C@@H]1CCCCO[C@@H](CN(C)C(=O)Nc2ccccc2)[C@@H](C)CN([C@@H](C)CO)C(=O)c2cc(NS(=O)(=O)c3ccc(Cl)cc3)ccc2O1 | . | - | 117.8 | - | 103.7 | - | - | -
Cn1cnc(S(=O)(=O)N2CC[C@@H]3[C@@H](CO)Nc4ccc(-c5ccc(F)cc5)cc4[C@@H]32)c1 | . | - | ? | - | 105.2 | - | - | -
CCCN1[C@@H]2c3ccc(-c4ccccc4F)c(=O)n3C[C@@H]2[C@@H](CO)[C@@H]1C(=O)NCC | . | - | 98.4 | - | - | - | - | -
CO[C@H]1CN(C)C(=O)c2cc(NC(=O)C3CCCCC3)ccc2OC[C@H](C)NC[C@H]1C | - | - | 106.8 | - | - | - | - | -
CN1c2ccc(-c3ccccc3F)cc2[C@@H]2[C@@H](CCN2S(=O)(=O)c2ccc(F)cc2)[C@@H]1CO | . | - | ? | - | 95.8 | ? | 45.3 | 46.5
C[C@@H]1CN([C@@H](C)CO)C(=O)c2cc(NC(=O)NC3CCCCC3)ccc2O[C@@H](C)CCCCO[C@@H]1CN(C)Cc1ccncc1 | - | - | - | - | . | . | . | .
C[C@@H]1CCCCO[C@H](CN(C)Cc2ccc3c(c2)OCO3)[C@@H](C)CN([C@H](C)CO)C(=O)c2cc(NC(=O)Nc3ccc(C(F)(F)F)cc3)ccc2O1 | - | - | ? | - | - | 113 | - | 102
C[C@@H]1CCCCO[C@@H](CN(C)C(=O)Nc2ccc(C(F)(F)F)cc2)[C@@H](C)CN([C@@H](C)CO)C(=O)c2cc(N(C)C)ccc2O1 | - | - | 100 | - | 111 | - | - | -
COc1ccccc1-c1ccc2c(c1)O[C@H](CN(C)S(=O)(=O)c1ccccc1)[C@@H](C)CN([C@H](C)CO)S2(=O)=O | - | - | - | . | . | . | . | .
Cc1cccc(-c2ccc([C@H]3[C@H](CO)N4CCCCN(Cc5cccnc5)C[C@@H]34)cc2)c1 | . | - | 103.7 | . | 105.7 | - | - | 100.8
C[C@@H]1CN([C@@H](C)CO)S(=O)(=O)c2ccc(C3=CCCC3)cc2O[C@@H]1CN(C)Cc1ccccc1F | . | - | 114 | - | 99 | 110 | - | 104
COc1ccc(S(=O)(=O)N(C)C[C@H]2OCCCC[C@@H](C)Oc3ccc(NS(=O)(=O)c4ccc(F)cc4)cc3C(=O)N([C@@H](C)CO)C[C@H]2C)cc1 | - | - | 100.4 | - | 98.5 | - | - | -
C[C@@H]1CN([C@@H](C)CO)S(=O)(=O)c2ccc(-c3ccccc3F)cc2O[C@@H]1CN(C)Cc1ccncc1 | - | - | 100 | - | ? | - | - | 47
C[C@@H]1CN([C@@H](C)CO)S(=O)(=O)c2ccc(-c3ccncc3)cc2O[C@@H]1CN(C)C(=O)c1ccc2c(c1)OCO2 | - | - | - | - | . | . | . | .
C[C@H]1CCCCO[C@@H](CN(C)C(=O)Nc2ccccc2)[C@@H](C)CN([C@@H](C)CO)C(=O)c2cc(NC(=O)Nc3ccc(C(F)(F)F)cc3)ccc2O1 | - | - | . | - | . | . | . | .
CNC[C@@H]1Oc2cc(C#Cc3ccccn3)ccc2S(=O)(=O)N([C@H](C)CO)C[C@H]1C | - | - | 103 | - | 110 | - | - | -
C[C@H]1CN([C@@H](C)CO)S(=O)(=O)c2ccc(C#Cc3cccnc3)cc2O[C@H]1CN(C)C(=O)Nc1ccc2c(c1)OCO2 | . | ? | 102 | - | - | - | - | -
CO[C@H]1CN(C)C(=O)c2ccc(NS(=O)(=O)c3cn(C)cn3)cc2OC[C@@H](C)N(CCC(F)(F)F)C[C@@H]1C | - | - | - | - | . | . | . | .
SMILES | IDH1 mut inh | Pf Dd2 inh | T cruzi growth-1 | GASC1 inh | T cruzi growth-2 | T cruzi growth-3 | 3T3 cytotox | NIH3T3 tox 2
C[C@@H]1CN([C@@H](C)CO)C(=O)Cc2cc(NC(=O)c3ccncc3)ccc2O[C@H]1CN(C)C(=O)NC1CCCCC1 | - | - | - | - | . | . | . | .
Cc1cccc(S(=O)(=O)N2C[C@H]3[C@@H](c4ccccc42)[C@H](CO)N3CC2CCCC2)c1 | . | - | ? | - | 111.6 | - | - | ?
COc1cccc(NC(=O)N(C)C[C@@H]2Oc3cc(C#Cc4ccc(F)cc4)ccc3S(=O)(=O)N([C@@H](C)CO)C[C@H]2C)c1 | - | - | 105 | - | 109 | 105 | 48 | 30
CO[C@@H]1CN(C)C(=O)c2ccc(NC(=O)NC3CCCCC3)cc2OC[C@@H](C)N(CCc2ccccc2)C[C@H]1C | - | - | 118 | - | 110 | - | - | -
COc1cccc(NC(=O)N(C)C[C@@H]2Oc3cc(C#Cc4ccc(F)cc4)ccc3S(=O)(=O)N([C@@H](C)CO)C[C@@H]2C)c1 | . | -86 | 98 | - | 102 | 107 | 45 | -
C[C@H]1CN([C@@H](C)CO)S(=O)(=O)c2ccc(/C=C/c3ccccc3)cc2O[C@H]1CN(C)C(=O)Nc1cccc(F)c1 | - | - | 123.0 | - | 106.1 | 102.6 | 38.8 | 38.2
Cc1ccc(S(=O)(=O)N(C)C[C@@H]2OCCCC[C@@H](C)Oc3ccc(NS(=O)(=O)c4ccc(Cl)cc4)cc3C(=O)N([C@H](C)CO)C[C@@H]2C)cc1 | - | - | - | - | . | . | . | .

Bioassay records deposited in PubChem by Broad Institute.
